Screening results: PubChem, The Scripps Research Institute Molecular Screening Center
Sampled rows, rich in hits. Any-hit rate of the full collection: about 3.3%.
mABHD4 FP: inhibits mouse alpha/beta hydrolase domain 4. purified mABHD4, FP-Rh probe fluorescence polarization. 370,000 tested, 0.54% active. inhibition, % at 8.92 µM. Q8VD66. AID 720543;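 active means inhibition exceeding the mean over every tested compound plus 3 SD, cut at about 30% in these data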;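 further: 0% = plate median of compound wells and 100% = S159A mutant with DMSO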
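Assay system: mouse ABHD4 enzyme, wild type / Also added: fluorescent activity-based probe FP-Rh / Doses: single nominal dose of 8.92 µM, 0.89% DMSO final / Timing: 45 min compound pre-incubation plus 60 min probe step, 25 °C / Signal: FP readout, ex 525 nm / em 598 nm / Control set: S159A mutant/DMSO as 100%, compound-well median as 0%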
SIAE primary: inhibitors of human sialic acid acetylesterase SIAE. 370,000 tested, 0.69% active. Q9HAT2. SIAE FP-Rh probe binding, fluorescence polarization. AID 1053197. inhibition, % at 9.66 µM;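 active means inhibition above a cutoff: mean of compounds within the control limits plus 3 SD of those, cut at about 17% in these data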;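 further: 0% = plate median of compound wells and 100% = probe without SIAE protein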
Target sequence (Q9HAT2 whole entry, looked up): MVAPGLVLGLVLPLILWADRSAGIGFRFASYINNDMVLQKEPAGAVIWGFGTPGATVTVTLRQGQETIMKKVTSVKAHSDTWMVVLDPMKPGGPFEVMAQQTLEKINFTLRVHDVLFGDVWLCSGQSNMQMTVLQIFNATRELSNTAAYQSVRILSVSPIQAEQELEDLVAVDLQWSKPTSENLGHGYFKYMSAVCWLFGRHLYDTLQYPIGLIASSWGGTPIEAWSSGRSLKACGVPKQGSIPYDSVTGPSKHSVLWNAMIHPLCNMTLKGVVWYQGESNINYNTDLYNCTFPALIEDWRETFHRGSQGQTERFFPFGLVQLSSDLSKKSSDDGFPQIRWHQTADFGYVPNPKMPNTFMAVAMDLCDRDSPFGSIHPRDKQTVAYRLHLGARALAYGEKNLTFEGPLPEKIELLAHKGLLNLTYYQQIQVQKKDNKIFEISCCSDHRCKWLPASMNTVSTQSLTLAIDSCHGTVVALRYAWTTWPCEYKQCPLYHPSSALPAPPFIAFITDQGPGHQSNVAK
rCAG binder: binds r(CAG) RNA repeats. r(CAG) RNA repeat, TO-PRO-1 dye displacement fluorescence. inhibition, % at 3 µM. 370,000 tested, 1.3% active;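 active means inhibition above the plate cutoff, the mean of all test compounds on that plate plus 3 SD, cut at about 35% in these data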;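 further: 0% = DMSO alone and 100% = 100 µM mitoxantrone as full dye displacement; higher means more dye released from RNA so lower well fluorescence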
PRMT1 FP inh: inhibitors of human PRMT1 | Q99873 | recombinant PRMT1, activity-based probe fluorescence polarization | inhibition, % at 2.79 µM | 370,000 tested, 1.3% active | AID 652257;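 active means inhibition above about 21% made by adding two undisclosed values, limit read from the data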
TCR CD3 inh: inhibitors of human TCR-CD3 interaction. inhibition, % at 9.4 µM. TAMRA-labeled TCR probe fluorescence, biochemical. 360,000 tested, 0.37% active; in the data active means inhibition above about 19%;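 further: recombinant mutant TCR 2C K166C tagged with TAMRA read by polarization; 0% = receptor in buffer alone and 100% = receptor with positive control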
PRMT1 confirm: confirmation of human PRMT1 inhibitors. shares compounds with PRMT1 FP inh. inhibition, % at 2.79 µM. AID 687036. recombinant His-PRMT1, activity-based probe fluorescence polarization. 3,300 tested, 42% active;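 active means mean inhibition across replicates above the hit cutoff derived for the earlier primary screen, cut at about 22% in these data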
* marks the source's active call; other numbers are inactive results; . = no result shown.

SMILES	mABHD4 FP	SIAE primary	rCAG binder	PRMT1 FP inh	TCR CD3 inh	PRMT1 confirm
O=C(Nc1nc2c(F)cccc2s1)c1ccco1	-8.3	-2.6	1.8	6.8	-7.3	.
CC(=O)c1c(N2CCN(C(=O)c3ccco3)CC2)nc(=S)n(-c2ccccc2)c1C	-5.6	-4.7	-3.4	36.1*	-4.1	39.0*
COc1ccc(-c2csc(=NCCO)n2-c2ccccc2)cc1	-9.6	0.8	0.3	63.6*	0.5	-2.2
O=C(c1ccc(-c2ccc([N+](=O)[O-])cc2)o1)N1CCCCC1	2.8	-0.4	11.3	45.7*	-3.8	11.2
COC(=O)C(NNc1ccccc1C)(NC(=O)c1ccc(F)cc1)C(F)(F)F (stereo unspecified)	0.0	1.4	-3.1	49.7*	0.2	10.5
COC(=O)C[C@@H]1CC[C@H]2[C@@H](COc3ccc(NC(=O)NC(C)C)cc3C(=O)N2C)O1	-2.7	-5.8	0.5	-1.7	.	.
COc1ccc(N2C(=O)CC(NC3CC3)C2=O)cc1 (stereo unspecified)	1.1	8.6	0.1	31.7*	6.1	1.6
CCOC(=O)N1CCN(C(=O)c2cccn3c(=O)c4c5c(sc4nc23)CCCC5)CC1	-3.3	6.1	-2.9	2.4	-9.2	.
O=C(CN1C(=O)CCSc2ccccc21)Nc1ccc(Cl)c(Cl)c1	-9.8	-6.2	6.3	1.3	.	.
Cc1ccccc1Cn1cc(CN2[C@@H](Cc3ccccc3)COc3cc(Br)ccc3S2(=O)=O)nn1	-29.4	-1.2	8.6	-0.7	.	.
CC(=O)c1sc2nsc(SCCN3CCOCC3)c2c1N	6.3	-2.3	-3.1	66.7*	-5.4	10.1
CCCCCCCC1CC(CSc2ncn[nH]2)OC1=O (stereo unspecified)	-5.4	0.9	-3.1	0.2	2.9	.
CN(C(=O)c1sc2nc(N3CCOCC3)c3c(c2c1N)CCCC3)c1ccccc1	11.1	1.0	3.2	26.5*	-2.5	17.3
CC1(C)CC(=O)C2=C(C1)OC(N)=C(C#N)[C@@H]2c1ccccc1[N+](=O)[O-]	-7.9	-3.2	-10.0	43.6*	-4.7	0.3
OC1(Cc2ccccc2)CCN(c2ncnc3sccc23)CC1	2.2	-3.2	.	-1.0	.	.
Cc1ccc2occ(C3N[C@H](C(=O)O)CS3)c(=O)c2c1 (stereo partly specified)	-0.4	3.0	4.6	49.5*	6.5	44.6*
CC(=O)Nc1ccc(NC(=O)c2nc(S(=O)(=O)Cc3ccccc3)ncc2Cl)cc1	0.9	3.1	0.8	30.1*	-0.7	23.5*
O=C(NCC(c1ccco1)N1CCCCC1)C(c1ccccc1)c1ccccc1 (stereo unspecified)	1.6	7.1	-7.8	0.1	6.3	.
COc1ccccc1/C=C/C=C1\Oc2c(ccc(O)c2CN(C)C)C1=O	2.3	-7.2	-154.8	27.5*	-8.2	16.1
COc1ccc(/C=N/N2C(C)CCCC2C)cc1O (stereo unspecified)	0.1	7.1	-0.7	-2.9	-2.0	.
N#Cc1ccc(-c2ccccc2)nc1SCC(=O)c1cc2ccccc2oc1=O	-18.5	-25.9	19.6	34.5*	-4.8	8.0
CC(C)(C)OC(=O)N[C@@H](Cc1ccccc1)c1nnc(S(=O)(=O)Cc2ccccc2)o1	21.8	7.5	-6.8	54.3*	6.2	20.7
CC(=O)c1cccc(N=c2scc(-c3ccc(S(=O)(=O)N4CCOCC4)cc3)n2CCO)c1	-5.0	-0.5	0.8	68.7*	-0.2	-1.4
COc1ccc(Cc2c(-c3ccco3)nc3c(C)cc(Br)cn23)c(C)c1	-6.5	-3.5	8.2	6.7	0.1	.
COc1ccc(C2Nc3ccccc3C(=O)N2NS(=O)(=O)c2ccc(C)cc2)c(OC)c1 (stereo unspecified)	5.4	4.0	1.1	-2.8	4.0	.
SMILES	mABHD4 FP	SIAE primary	rCAG binder	PRMT1 FP inh	TCR CD3 inh	PRMT1 confirm
CCN(CC)C(=O)CC[C@H]1CC[C@]2(CCCN(Cc3ccccc3)C2)O1	2.8	1.5	-2.0	0.1	.	.
CCCCCNC(=O)C(c1cccc2ccccc12)n1c(=O)c(-c2ccco2)nc2ccccc21 (stereo unspecified)	-8.5	-12.8	30.1	31.8*	-12.2	14.0
Cn1cccc1CC(=O)NNC(=S)Nc1ccc(F)cc1	9.0	0.8	8.6	3.7	6.1	.
CCOc1cc(/C=N/NC(=O)C(=O)NC2CC2)cc(Br)c1O	-0.5	6.2	-1.4	1.6	-5.3	.
C=CCn1c(CCNC(=O)c2cccs2)nnc1SCC(=O)c1ccc(Cl)cc1	-1.4	2.5	6.3	2.3	0.7	.
Cc1cc(Br)cn2c(Cc3ccccc3)c(-c3ccco3)nc12	1.7	-0.4	17.4	34.6*	4.7	11.5
O=C(NNc1nc(-c2ccccc2)cs1)c1cccs1	3.1	6.3	25.8	50.7*	-1.1	-2.2
NS(=O)(=O)c1ccc(CCNC2CC(=O)N(Cc3ccccc3)C2=O)cc1 (stereo unspecified)	3.6	0.0	4.4	62.8*	-1.0	8.6
COc1ccc(C#Cc2ccc3c(c2)[C@H]2[C@H](CCN2S(=O)(=O)c2ccccc2F)[C@H](CO)N3C)cc1	6.5	2.3	12.2	0.0	.	.
c1ccc(CN2CCC3(CC2)Nc2ccccc2CO3)cc1	2.6	1.3	3.7	-4.2	1.1	.
CC(=O)Nc1c(O)c2ccccc2[nH]c1=O	1.9	2.0	-3.5	36.2*	1.8	13.3
COC(=O)c1ccccc1S(=O)(=O)N(Cc1ccco1)Cc1cc2cc(OC)ccc2[nH]c1=O	6.1	-1.1	9.3	29.8*	3.4	-1.6
COC(=O)C1CN(C2CC2)CCS(=O)(=O)N1Cc1cn(Cc2ccc(C)cc2)nn1 (stereo unspecified)	10.2	9.6	3.1	-0.8	.	.
Cc1nn(C)cc1/C=N/NC(=S)Nc1ccccc1	0.6	5.6	3.9	39.1*	0.4	4.3
O=C(NC1CCCCC1)C(c1ccc(C(F)(F)F)cc1)n1c(=O)c(-c2ccco2)nc2ccccc21 (stereo unspecified)	-12.3	-12.9	20.3	29.1*	-0.5	14.7
CCc1ccc(OC(=O)Nc2ccccc2)cc1	-1.0	-2.1	-2.1	0.6	11.5	.
COc1ccc(C(C(=O)N(C)C2CCCC2)N(Cc2ccc(F)cc2)C(=O)c2cc(C)on2)cc1OC (stereo unspecified)	4.5	1.9	-1.2	-4.6	.	.
Cc1cc(NC(=O)CN2CCN(c3ccc(O)cc3)CC2)no1	10.8	2.1	5.1	41.7*	0.0	4.0
Cc1ccccc1NC(=O)c1sc2nc(N3CCOCC3)c3c(c2c1N)CCCC3	9.6	1.6	9.4	42.2*	0.4	40.7*
CCOC(=O)c1ccc(-n2c(CCC(=O)O)ccc2-c2cccs2)cc1	2.0	3.9	18.0	46.8*	1.1	6.5
COCc1cc(N2CCN(C(=O)OC(C)(C)C)C[C@H]2C)ccc1N1CC[C@@H](O)C1	26.1	4.5	10.8	66.1*	-9.1	8.9
COc1ccc(COC[C@H](C)N2C[C@@H](C)[C@H](CN(C)S(=O)(=O)c3ccc(F)cc3)OCCCC[C@H](C)Oc3ccc(NC(=O)Nc4ccccc4)cc3C2=O)cc1	-39.1	-9.3	.	7.2	.	.
COc1ccc(C(=O)/C=C/C(=O)N(CC(=O)NC2CCCCC2)CC2CCCO2)c(O)c1 (stereo unspecified)	1.7	-3.8	-3.4	33.9*	6.1	41.5*
CCOc1cc(OCC)cc(C(=O)NC(=S)Nc2cccc(C(F)(F)F)c2)c1	-4.7	-5.8	4.3	-2.1	-4.1	.
